# NR2E3 ag-1: NR2E3 agonists in two-hybrid cells, primary screen, cell-based, luminescence, CHO-S, Gal4-NCOR/VP16-NR2E3; Photoreceptor-specific nuclear receptor (Homo sapiens), Q9Y5X4; luciferase; inhibition of corepressor binding, % at 3.98 µM; hit rate 0.35% among 360,000;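 active means inhibition above the mean of all tested compounds plus 3 SD, cut at about 70% in these data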;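 further: 0% = DMSO with NR2E3 transfected cells and 100% = cells lacking NR2E3 construct; higher means lower luciferase signal from less NR2E3 corepressor binding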
# Target sequence (Q9Y5X4 whole entry, looked up, the tested form may be a part): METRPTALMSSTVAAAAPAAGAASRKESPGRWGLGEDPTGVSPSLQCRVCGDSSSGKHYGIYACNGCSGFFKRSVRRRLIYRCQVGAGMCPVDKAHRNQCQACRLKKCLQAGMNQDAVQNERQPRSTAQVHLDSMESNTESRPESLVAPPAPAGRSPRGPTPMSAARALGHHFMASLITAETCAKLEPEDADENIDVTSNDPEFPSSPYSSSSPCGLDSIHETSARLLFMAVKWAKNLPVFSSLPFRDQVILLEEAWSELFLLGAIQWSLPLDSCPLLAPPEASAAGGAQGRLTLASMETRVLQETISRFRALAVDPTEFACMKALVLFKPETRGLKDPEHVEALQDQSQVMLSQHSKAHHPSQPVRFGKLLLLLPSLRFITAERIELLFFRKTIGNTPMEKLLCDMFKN
# NadD block: inhibitors of S. aureus NadD, primary screen, biochemical, colorimetric, uHTS; purified NadD enzyme, colorimetric absorbance read-out; inhibition, % at 20 µM; hit rate 0.78% among 360,000; AID 602399, 2012; in the data active means inhibition above about 26%
# NR2E3 ag-2: inhibitors of NR2E3-RetCOR corepressor binding, primary screen, NR2E3 agonist project, biochemical, TR-FRET, GST-NR2E3, biotin-RetCOR | Photoreceptor-specific nuclear receptor (Homo sapiens), Q9Y5X4 | 1536-well | inhibition of corepressor binding, % at 4.78 µM | hit rate 0.12% among 320,000;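 active means percent inhibition above the cutoff of mean plus 3 SD of all tested compounds, set per screening campaign, cut at about 20% in these data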;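 further: 0% = DMSO wells and 100% = biotin wells as full block of FRET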
#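 Format: 1536-well format; test system: GST-NR2E3 and biotin-RetCOR proteins; read-out basis: percent inhibition of TR-FRET ratio; timing: 5 h incubation at 4 °C; detection: time-resolved FRET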
# GalR3 antagonist: GalR3 antagonists in HEK293 cells, primary screen, cell-based, fluorescence readout; Galanin receptor type 3 (Homo sapiens), O60755; HEK293 GalR3-CNG cAMP membrane potential fluorescence; galR3 body fused to GalR1 C-terminus; inhibition, % at 3 µM; hit rate 0.44% among 360,000; AID 651719, 2012;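 active means inhibition above the screen-wide average plus 3 SD, cut at about 13% in these data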;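 further: forskolin and galanin both at EC90 stimulate the cells; cAMP rise reported by CNG channel membrane potential dye signal; 0% = forskolin plus galanin with DMSO and 100% = forskolin alone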
# MsrA act: bovine MsrA enzyme activators, primary screen, biochemical, absorbance, HTS; Methionine sulfoxide reductase A (Bos taurus); purified bovine MsrA, absorbance read-out; activation, % at 10.6 µM; hit rate 0.3% among 360,000; AID 602163, 2012; in the data active means activation above about 7.5%;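 further: 0% = vehicle and 100% = reference activator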
# MsrA inhibitor: bovine MsrA enzyme inhibitors, primary screen, biochemical, absorbance, HTS; Methionine sulfoxide reductase A (Bos taurus); purified bovine MsrA, absorbance read-out; inhibition, % at 15.5 µM; hit rate 0.75% among 360,000; AID 651718, 2012; in the data active means inhibition above about 4.5%;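 further: 0% = vehicle wells with enzyme and 100% = reference inhibitor wells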
# MsrA activ conf: bovine MsrA activators, retest, confirmation, biochemical, absorbance, HTS; shares compounds with MsrA act; purified bovine MsrA, absorbance read-out; activation, % at 10.6 µM; hit rate 12% among 1,000; in the data active means activation above about 4%;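 further: enzyme coupled to thioredoxin and thioredoxin reductase with NADPH; 0% = vehicle wells and 100% = reference activator wells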
# The depositor's hits bear a star; x = no result given; ! = repeats disagree. Sampled rows, rich in hits. Any-hit rate of the full collection: about 2.5%.
SMILES,NR2E3 ag-1,NadD block,NR2E3 ag-2,GalR3 antagonist,MsrA act,MsrA inhibitor,MsrA activ conf
O=C(CNc1cccc2ccccc12)N/N=C/c1ccc(C(=O)O)cc1,0,2,-3,2,-5,1,x
CC(C)Cn1[nH]c2c3c(ccc2c1=O)C(=O)c1ccccc1C3=O,-58,-4,-20,x,7.8*,x,3
CC(C)(O)CN(CCCNC(=S)Nc1ccccc1)C(=S)Nc1ccccc1,-39,-3,x,-4,14*,0,0
CCCOC(=O)c1ccc(NC(=O)CN(C)Cc2cccs2)cc1,-9,-2,3,-10,9.9*,0,1
CCOC(=O)C(Oc1ccc2c(-c3ccccc3)cc(=O)oc2c1C)c1ccccc1 (stereo unspecified),-38,1,-1,-2,8.0*,0,0
CCCC(=O)N(c1ccc(OC)cc1)C1C=CS(=O)(=O)C1 (stereo unspecified),7,-5,2,-4,-3,-1,x
COc1cccc(NC(=O)C(C)OC(=O)c2n[nH]c3ccccc23)c1 (stereo unspecified),-35,-7,3,-6,16*,-1,0
CCOc1ccc(CN2CCC(C(=O)N3CCN(c4ccccc4F)CC3)CC2)cc1OC,-7,-3,2,-7,-2,0,x
COc1cc(NC(=O)c2cc(OC)c(OC)c(OC)c2)c(OC)cc1NC(=O)CN1CCCCC1,-17,2,0,-1,8.4*,1,0
COc1cc(OC)cc(C(=O)Nc2ccc3c(c2)OCCO3)c1,-56,-2,1,-10,0,1,x
O=C(Nc1ccc2c(c1)OCCO2)C1c2ccccc2OCC(=O)N1CCc1c[nH]c2ccccc12 (stereo unspecified),-21,-2,x,-4,8.0*,0,-2
CN(C)CCCNC(=S)NCC(c1ccc(Cl)cc1Cl)c1c[nH]c2ccccc12 (stereo unspecified),-25,2,5,-11,-1,-1,x
CCN1CCN(C(=O)Nc2ccc(Cc3ccc(NC(=O)N4CCN(CC)CC4)cc3)cc2)CC1,-9,-7,3,-6,8.2*,1,1
CC(=O)N1N=C(c2ccc(C)cc2)CC1c1ccc2c(c1)OCO2 (stereo unspecified),-87,-6,-4,2,8.0*,-1,-1
CCOc1ccc(N2CC(C(=O)NCCCN3CCOCC3)CC2=O)cc1 (stereo unspecified),-13,-6,-1,-4,9.1*,0,-2
O=C(OC1CCOC1=O)c1cc(Cl)ccc1[N+](=O)[O-] (stereo unspecified),0,-3,-1,6,-2,0,x
C(=C\c1ccccc1)/C=N/Nc1nc2ccccc2[nH]1,-200,-2,-2,-9,-7,4,x
CC1(C)N=C(N)NC(Nc2ccc(Br)cc2)=N1,-3,-4,-1,-5,1,3,x
Fc1ccc(-c2nc3ccc(Br)cn3c2Cc2cccc(Cl)c2)cc1,-22,4,x,-10,8.2*,0,-2
Cc1ccc2c(c1)N(C(=O)CCC(=O)Nc1ccccc1Br)CC(C)O2 (stereo unspecified),-10,0,2,x,-5,1,x
O=C(NCc1ccc(F)cc1)c1cccc2c1C(=O)c1ccc(Cl)cc1S2(=O)=O,x,x,x,-4,x,0,x
CCOc1cc(S(=O)(=O)N2CCN(S(=O)(=O)CC)CC2)c(OCC)cc1-n1cnnn1,-2,-2,1,3,-3,0,x
Nc1nnc(-c2ccco2)s1,-15,2,1,-3,-3,2,x
CCOC(=O)CNC(=O)c1ccccc1,5,-5,2,-4,-7,-1,x
C/C(=C\C(=O)O)CC(=O)O,-14,-3,3,2,-1,-1,x

# From PubChem
